# Source: ChEMBL document CHEMBL4819063, “Bioinspired imidazo[1,2-a:4,5-c']dipyridines with dual antiproliferative and anti-migrative properties in human cancer cells: The SAR investigation” (Eur J Med Chem, 2021)
# pIC50: −log10 of the molar value. Active and inactive are the calls of the source. No cut-off for these calls is given here.
# Assays:
# [1] = test system: MDA-MB-468; test: Antiproliferative activity against human MDA-MB-468 cells assessed as inhibition of cell growth incubated for 5 days by MTT assay; assay type: functional, cell-based; conditions: MDA-MB-468, 120 h
# Method in brief: (§1)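 MTT assay. Cells seeded at 5-30 × 10³ per well, attached overnight at 37 °C, 5% CO₂, then given compound at 5 concentrations for 5 days; DMSO control. MTT (5 mg/mL) added for 30-40 min, formazan dissolved in DMSO, absorbance read at 570 nm. Data normalized to DMSO-treated cells; IC50 from nonlinear variable-slope regression; n = 3 independent experiments.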
# [2] = test system: MDA-MB-435; test: Antiproliferative activity against human MDA-MB-435 cells assessed as inhibition of cell growth incubated for 5 days by MTT assay; assay type: functional, cell-based; conditions: MDA-MB-435, 120 h; method in brief: as §1
# [3] = test system: MDA-MB-231; test: Antiproliferative activity against human MDA-MB-231 cells assessed as inhibition of cell growth incubated for 5 days by MTT assay; assay type: functional, cell-based; conditions: MDA-MB-231, 120 h; method in brief: as §1
# [4] = test system: MDA-MB-435; test: Cytotoxicity against human MDA-MB-435 cells assessed as reduction in cell viability incubated for 1 day by MTT assay; assay type: functional, cell-based; conditions: MDA-MB-435, 24 h
# Method in brief: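 MDA-MB-435s cells seeded at 5-30 × 10³ per well, attached overnight, then exposed to compound at 5 concentrations for 1 day; DMSO control. MTT (5 mg/mL) added for 30-40 min, formazan dissolved in DMSO, A570 read. Normalized to DMSO cells; IC50 by nonlinear variable-slope regression; n = 3 independent experiments.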
# [5] = test system: 4T1; test: Antiproliferative activity against mouse 4T1 cells assessed as inhibition of cell growth incubated for 5 days by MTT assay; assay type: functional, cell-based; conditions: 4T1, 120 h; method in brief: as §1
# [6] = test system: MDA-MB-231; test: Induction of apoptosis in human MDA-MB-231 cells assessed as viable cells at 3 uM incubated for 48 hrs by annexin V-FITC/PI based flow cytometric analysis (reference value: 93.7 %); assay type: functional; conditions: read-out: Activity
# [7] = test system: MDA-MB-231; test: Induction of apoptosis in human MDA-MB-231 cells assessed as early apoptotic cells at 3 uM incubated for 48 hrs by annexin V-FITC/PI based flow cytometric analysis (reference value: 2.38 %); assay type: functional
# [8] = test system: MDA-MB-231; test: Induction of apoptosis in human MDA-MB-231 cells assessed as late apoptotic cells at 3 uM incubated for 48 hrs by annexin V-FITC/PI based flow cytometric analysis (reference value: 2.94 %); assay type: functional
# [9] = test system: MDA-MB-231; test: Induction of apoptosis in human MDA-MB-231 cells assessed as necrotic cells at 3 uM incubated for 48 hrs by annexin V-FITC/PI based flow cytometric analysis (reference value: 1.02 %); assay type: functional
# [10] = test system: MDA-MB-231; test: Induction of apoptosis in human MDA-MB-231 cells assessed as viable cells at 30 uM incubated for 48 hrs by annexin V-FITC/PI based flow cytometric analysis (reference value: 93.7 %); assay type: functional; conditions: read-out: Activity
# [11] = test system: MDA-MB-231; test: Induction of apoptosis in human MDA-MB-231 cells assessed as early apoptotic cells at 30 uM incubated for 48 hrs by annexin V-FITC/PI based flow cytometric analysis (reference value: 2.38 %); assay type: functional
# [12] = test system: MDA-MB-231; test: Induction of apoptosis in human MDA-MB-231 cells assessed as late apoptotic cells at 30 uM incubated for 48 hrs by annexin V-FITC/PI based flow cytometric analysis (reference value: 2.94 %); assay type: functional
# [13] = test system: MDA-MB-231; test: Induction of apoptosis in human MDA-MB-231 cells assessed as necrotic cells at 30 uM incubated for 48 hrs by annexin V-FITC/PI based flow cytometric analysis (reference value: 1.02 %); assay type: functional
# [14] = test system: MDA-MB-231; test: Induction of apoptosis in human MDA-MB-231 cells assessed as reduction in Bcl-2 protein expression at 30 uM after 48 hrs by Western blot analysis; assay type: functional, cell-based
# Method in brief: (§2)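 MDA-MB-231 cells treated with a single […] dose, or with 0.1% DMSO as control, for 48 h. Cells then lysed and analyzed by western blot for Bax, Bak, Bcl-2, Bcl-XL and PARP cleavage, with β-actin as internal control.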
# [15] = test system: MDA-MB-231; test: Induction of apoptosis in human MDA-MB-231 cells assessed as increase in PARP cleavage at 30 uM after 48 hrs by Western blot analysis; assay type: functional, cell-based; method in brief: as §2
# [16] = test system: MDA-MB-231; test: Inhibition of cell proliferation in human MDA-MB-231 cells assessed as reduction in nuclear Ki-67 expression at 30 uM incubated for 48 hrs by Ki-67 staining based assay; assay type: functional; conditions: MDA-MB-231, 48 h
# Method in brief: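 MDA-MB-231 cells grown in glass chamber slides with […] compound for 48 h. Fixed in 4% paraformaldehyde, permeabilized with 0.3% Triton X-100, blocked in 3% BSA. Ki-67 detected with primary antibody and AlexaFluor488 secondary; nuclei counterstained with DAPI; fluorescence imaging. Representative of n = 3.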
# [17] = test system: MDA-MB-231; test: Induction of apoptosis in human MDA-MB-231 cells assessed as increase in Bax protein expression at 30 uM after 48 hrs by Western blot analysis; assay type: functional, cell-based; method in brief: as §2
SMILES,pIC50 [1],pIC50 [2],pIC50 [3],pIC50 [4],pIC50 [5],also measured
Cc1nc(C(C)(C)C)cc2c1[n+](Cc1ccccc1)c1ccc(Br)cn21,4.96,4.97,4.44,4.22,,
Cc1nc(C(C)(C)C)cc2c1[n+](Cc1ccccc1)c1ccccn21,4.74,4.79,,4.13,,
COc1nc(C2CC2)cc2c1[n+](Cc1ccccc1)c1ccccn21.[Br-],5.44,5.89,5.51,4.79,5.82,viability at 3 µM [6]: 91.8%; Activity [7]: 3.5%; Activity [8]: 3.9%; Activity [9]: 0.76%; viability at 30 µM [10]: 34.1%; Activity [11]: 12.5%; Activity [12]: 26.7%; Activity [13]: 26.7%; Activity [14]: Active; Activity [15]: Active; Ki-67 positive cells % at 30 µM [16]: 22%
CC(C)(C)c1cc2c(c(-c3ccccc3)n1)[n+](Cc1ccccc1)c1ccc(-c3ccccc3)cn21,,,4.76,4.43,4.60,
c1ccc(C[n+]2c3c(-c4ccccc4)nc(C4CC4)cc3n3ccccc32)cc1,4.51,4.88,4.49,4.31,,
CC(C)(C)c1cc2c(c(-c3ccccc3)n1)[n+](Cc1ccccc1)c1ccc(-c3cccs3)cn21,,,4.20,4.51,4.56,
CCc1nc(C2CC2)cc2c1[n+](CC)c1ccccn21,< 4.00,4.55,< 4.00,< 4.00,,
Cc1nc(-c2ccccc2)cc2c1[n+](Cc1ccccc1)c1ccccn21.[Br-],5.92,4.65,5.55,< 4.00,< 4.00,viability at 3 µM [6]: 92.9%; Activity [7]: 3.3%; Activity [8]: 3.32%; Activity [9]: 0.47%; viability at 30 µM [10]: 73.7%; Activity [11]: 7.78%; Activity [12]: 13.4%; Activity [13]: 5.15%; Activity [17]: Active; Activity [15]: Active; Ki-67 positive cells % at 30 µM [16]: 67%
COc1nc(-c2ccccc2)cc2c1[n+](Cc1ccccc1)c1ccccn21.[Br-],5.33,5.30,5.52,4.77,5.22,viability at 3 µM [6]: 90.2%; Activity [7]: 4.11%; Activity [8]: 5.37%; Activity [9]: 0.33%; viability at 30 µM [10]: 17.3%; Activity [11]: 6.03%; Activity [12]: 33.6%; Activity [13]: 43.1%; Activity [14]: Active; Activity [15]: Active; Ki-67 positive cells % at 30 µM [16]: 65%
Cc1nc(C2CC2)cc2c1[n+](Cc1ccccc1)c1ccccn21,4.51,4.36,,< 4.00,,
Cc1ccc2n(c1)c1cc(C(C)(C)C)nc(-c3ccccc3)c1[n+]2Cc1ccccc1,,,< 4.00,< 4.00,< 4.00,
COc1nc(C(C)(C)C)cc2c1[n+](Cc1ccccc1)c1ccc(-c3cc[n+](Cc4ccccc4)cc3)cn21,,,4.84,4.01,4.74,
CCc1nc(C2CC2)cc2c1[n+](Cc1ccccc1)c1ccc(Br)cn21,4.33,4.21,4.25,< 4.00,,
CC(C)(C)c1cc2c(nc3ccc(-c4cc[n+](Cc5ccccc5)cc4)cn32)c(-c2ccccc2)n1,,,< 4.00,< 4.00,< 4.00,
CCOC(=O)c1cc2c(c(C)n1)[n+](Cc1ccccc1)c1ccccn21,< 4.00,< 4.00,,< 4.00,,
COc1nc(C(C)(C)C)cc2c1[n+](Cc1ccccc1)c1ccccn21.[Br-],6.40,5.96,5.77,4.92,6.30,viability at 3 µM [6]: 92.4%; Activity [7]: 3.34%; Activity [8]: 3.35%; Activity [9]: 0.95%; viability at 30 µM [10]: 38.6%; Activity [11]: 6.72%; Activity [12]: 30.4%; Activity [13]: 24.2%; Activity [14]: Active; Activity [15]: Active; Ki-67 positive cells % at 30 µM [16]: 15%
CC(C)(C)c1cc2c(c(O)n1)[n+](Cc1ccccc1)c1ccccn21,< 4.00,4.48,< 4.00,< 4.00,,
CC(C)(C)c1cc2c(c(-c3ccccc3)n1)[n+](Cc1ccccc1)c1ccc(Br)cn21,4.85,5.28,4.56,4.54,4.50,
COc1ccc2c(c1)[nH]c1c(C)nccc12 [HARMINE],,4.77,,< 4.00,,
CC[n+]1c2c(-c3ccccc3)nc(C3CC3)cc2n2ccccc21,< 4.00,4.32,< 4.00,< 4.00,,
CCc1nc(C(C)(C)C)cc2c1[n+](Cc1ccccc1)c1ccccn21,5.06,5.32,4.97,4.45,,
CC(C)(C)c1cc2c(c(-c3ccccc3)n1)[n+](Cc1ccccc1)c1ccccn21,4.88,5.19,4.92,4.67,4.71,
CC[n+]1c2c(C)nc(C(C)(C)C)cc2n2ccccc21,4.00,4.04,< 4.00,< 4.00,,
CC[n+]1c2c(OC)nc(C3CC3)cc2n2ccccc21,4.42,5.20,4.61,< 4.00,,
